High-throughput results as filed in PubChem BioAssay.
GPR7 antagonist: antagonists of human GPR7 (neuropeptides B/W receptor 1) | P48145 | GPR7-expressing cells, fluorescence antagonist assay | inhibition, % at 4.4 µM | 1.1% of 290,000 active | AID 1861; in the data active = inhibition above about 16%, passing the limit was not always enough;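 note: cells stimulated with the agonist NPW; 0% = agonist with vehicle and 100% = vehicle without agonist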
Target sequence (P48145 whole entry, looked up): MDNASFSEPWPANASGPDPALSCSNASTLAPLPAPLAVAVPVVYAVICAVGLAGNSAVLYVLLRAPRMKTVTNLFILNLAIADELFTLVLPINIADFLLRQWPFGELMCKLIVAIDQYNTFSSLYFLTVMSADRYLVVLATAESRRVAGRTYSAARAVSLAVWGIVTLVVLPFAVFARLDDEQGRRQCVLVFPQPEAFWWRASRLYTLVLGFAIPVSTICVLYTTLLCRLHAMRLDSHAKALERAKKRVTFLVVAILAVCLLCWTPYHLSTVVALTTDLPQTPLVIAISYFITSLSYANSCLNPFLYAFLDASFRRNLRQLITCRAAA
CHO parental Ca: counter-screen for OX1R antagonists: effect in parental CHO cells; parental CHO-K1, ATP-induced calcium, Fluo-8 fluorescence; inhibition, % at 5.6 µM; 0.63% of 330,000 active; AID 463079;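 active = inhibition above that plate's mean sample inhibition plus 3 SD, cut at about 26% in these data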;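 note: 0% = ATP-challenged DMSO wells and 100% = DMSO wells without ATP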
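material = parental CHO cells | also added = ATP as calcium-mobilizing challenge | dosing = single point at 5.6 µM | detection = intracellular calcium via Fluo-8 no-wash fluorescent dye | read-out = % inhibition | benchmarks = low control ATP plus DMSO, high control DMSO only | repeats = one well per compound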
OX1R antag-1: OX1R (human) antagonism. AID 485270. OX1R-expressing cells, FRET antagonist read-out. inhibition, % at 6.6 µM. 1.8% of 330,000 active; in the data active = inhibition mostly above about 38%, no sharp cut-off; inactive = mostly below about 40%;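 note: 0% = agonist challenge alone and 100% = reference antagonist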
GalR3 antagonist: antagonists of human GalR3; O60755; 0.44% of 360,000 active; HEK293 GalR3-CNG cAMP membrane potential fluorescence; galR3 body fused to GalR1 C-terminus; inhibition, % at 3 µM;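 active = inhibition above the screen-wide average plus 3 SD, cut at about 13% in these data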;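 note: forskolin and galanin both at EC90 stimulate the cells; cAMP rise reported by CNG channel membrane potential dye signal; 0% = forskolin plus galanin with DMSO and 100% = forskolin alone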
OX1R antag-2: antagonists of human orexin 1 receptor | O43613 | CHO/OX1R cells, Fluo-8 calcium fluorescence, orexin A | inhibition, % at 5 µM | 0.43% of 330,000 active;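 active = inhibition above its plate's threshold, mean inhibition of all tested compounds on the plate plus 3 SD, cut at about 37% in these data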;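 note: 0% = orexin A challenge wells and 100% = SB-334867-A antagonist wells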
GalR3 antag conf: confirmation of human galanin receptor 3 antagonists; shares compounds with GalR3 antagonist; HEK293 GalR3 CNG cAMP biosensor, membrane potential fluorescence; galR3 fused to GalR1 carboxy tail; challenged with forskolin and galanin at EC90; inhibition, % at 3 µM; 59% of 1,600 active;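 active = inhibition above the primary screen's cutoff, the mean inhibition of all screened compounds plus 3 SD, cut at about 13% in these data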;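 note: 0% = forskolin plus galanin and 100% = forskolin alone with DMSO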
HEK-CNG parental: counter-screen for GalR3 antagonists: nonspecific agonists in parental HEK-CNG cells. activation, % at 3 µM. HEK293-CNG parental cells, cAMP membrane potential fluorescence; normalised: DMSO wells 0%, forskolin wells 100%. 10% of 1,600 active. AID 652268. shares compounds with GalR3 antagonist; in the data active = activation above about 1.3%
Numbers without * were called inactive; x = not tested or not shown. Shown are actives, neighbours in structure and some others; about 3.1% of the full set was active somewhere.

SMILES | GPR7 antagonist | CHO parental Ca | OX1R antag-1 | GalR3 antagonist | OX1R antag-2 | GalR3 antag conf | HEK-CNG parental
CC(NC(=O)c1c(O)c2ccccc2[nH]c1=O)c1ccccc1 (configuration not stated) | -9 | -10 | -1 | -9 | -17 | x | x
CCNc1nc2c(c(=O)n(C)c(=O)n2C)n1Cc1ccc(Cl)cc1 | 5 | 36* | 16 | 22* | -12 | 71* | 0
COc1ccc(C(=O)OCC(=O)c2ccco2)cc1[N+](=O)[O-] | x | x | x | -2 | x | x | x
COc1cccc(C(C)(O)c2nc(-c3ccc(N(C)C)cc3)cs2)c1 (configuration not stated) | x | x | x | 96* | x | 101* | -1
Cc1cn([C@H]2C[C@H](O)[C@@H](CCC(=O)NCC3CCCO3)O2)c(=O)[nH]c1=O (some centres not stated) | x | x | x | -5 | x | x | x
CC(C)(C)c1ccc(-n2ncc3c2CCCC3NC(=O)CCN2CCCC2=O)cc1 (configuration not stated) | 6 | 20 | 22 | 95* | 1 | 84* | 0
Cc1cc(C(=O)NC2CCCc3c2cnn3-c2cccc(C)c2C)n(C)n1 (configuration not stated) | 3 | 55* | 54 | 100* | 25 | 105* | -1
CC(=O)c1cccc(CN2CCN(CC=C(C)C)C(CCO)C2)c1 (configuration not stated) | -13 | -10 | 8 | 16* | -16 | 1 | 0
C#CCn1c(CCNC(=O)c2ccco2)nc2ccccc21 | 3 | 8 | 14 | -9 | -9 | x | x
Clc1ccccc1NN(Cc1ccncc1)c1ccccc1Cl | x | x | x | -6 | x | x | x
CCCCC(=O)N/N=C/c1ccc(N2CCOCC2)c([N+](=O)[O-])c1 | -11 | -2 | 28 | 14* | 0 | 11 | 0
CC1=CC(C)(C)n2c(O)c(N=NC(N)=S)c3c(C)ccc1c32 | -5 | -1 | 7 | 14* | 2 | 8 | -2
CCN(CC)S(=O)(=O)c1ccc(C(=O)NCCN(C)C)cc1 | -3 | 1 | 4 | 20* | -23 | 4 | 0
CCN(CC)c1ccc(C(=C2C=CC(=[N+](CC)CC)C=C2)c2ccccc2)cc1 | x | x | x | 33* | x | 64* | 1.4*
Cn1c(=O)c2c(ncn2Cc2ccc(Cl)cc2)n(C)c1=O | -8 | -4 | 15 | 15* | -28 | 0 | 0
O=C(c1cccc(S(=O)(=O)N2CCN(c3ccc(F)cc3)CC2)c1)N1CCCC(C(F)(F)F)C1 (configuration not stated) | x | 37* | 20 | 99* | -4 | 95* | -1
COc1ccc(CN(CCN(C)C)c2ccccn2)cc1 | -13 | -12 | 17 | -6 | -3 | x | x
COc1cccc(C2C3=C(CC(C)(C)CC3=O)Nc3cc(OC)c(OC)cc32)c1 (configuration not stated) | -1 | -27 | 35 | 15* | -31 | 23* | 0
O=C(COC(=O)CCC(=O)c1ccc(F)cc1)Nc1ccc(Cl)cn1 | x | -8 | 7 | -4 | 0 | x | x
COc1ccc(CC(=O)N2CCN(c3ccc(C4=NNC(=O)CC4C)cc3)CC2)cc1 (configuration not stated) | -4 | -14 | 33 | 76* | -15 | 87* | 0
O=C(Nc1ccccc1C1CC1)c1cccs1 | 0 | -5 | 9 | 78* | -10 | -9 | 0
CCCCCCCCN1C(=O)[C@@H](CC(=O)NCc2ccc(OC)c(OC)c2)C[C@@]2(C(=O)OC)C1=C[C@H](C(C)(C)C)O[C@@H]2C | x | x | x | -5 | x | x | x
c1ccc(CN2CCC(N3CCN(Cc4ccc5c(c4)OCO5)CC3)CC2)cc1 | -12 | -3 | 13 | 40* | -8 | 0 | 6.0*
Cc1ccc(-n2c(SCc3ccc(C#N)cc3)nnc2-c2ccccn2)cc1 | 0 | -9 | 16 | 13* | -13 | 12 | 0
C=CCNC(=S)N/N=C(\C)c1ccc(-n2ccnc2)cc1 | -3 | 0 | 13 | -4 | 0 | x | x
COc1ccc(-c2coc3c(C(=O)NCc4ccc(OC)c(OC)c4)cccc23)c(C)c1 | x | x | x | 89* | x | 104* | 0
